In general, bioavailability refers to dose-corrected exposure relative to a reference, in per cent. A higher bioavailability goes with much systemic uptake. The term AUC(0-t) denotes exposure summed from dosing to a finite time, without extrapolation to infinity. A low value points to less exposure. The half-life is how long it takes for the measured level to halve.

Results on three compounds are retold here after article PMC9532533 (Acta Pharmaceutica Sinica. B, 2022).

Series [1] deals with 32D KIT V559D/N822K cells. Put plainly: Antiproliferation assay, 32D KIT V559D/N822K cells. The series is classed as cell-based, murine. Conditions: Mus musculus, read-out: GI50, V559D/N822K.
Series [2] concerns 32D KIT^D816V xenografts. Put plainly: In vivo antitumor efficacy, 32D KIT^D816V xenograft. Details: species or system nude mice. Conditions: i.g., BID × 12; for mortality and body weight loss: whole period of treatment.
Series [3] is described as follows: Pharmacokinetics in mice. The series is classed as in vivo, male ICR (CD-1) mice. As to conditions: male, ICR (CD-1), mouse, plasma; for AUC(0-t) / half-life: po, 10 mg/kg. The method, boiled down: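 Male ICR (CD-1) mice, n = 3 per route, each given a single dose of test compound: 2 mg/kg i.v. or 10 mg/kg p.o. Plasma drug levels measured by LC/MS/MS, and key PK parameters derived from these concentration data.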

The test system of series [4] is phosphorylation of KIT^D816V and downstream STAT3 and ERK. In words: Western blot of KIT signaling in 32D KIT^D816V cells. The series is classed as cell-based, murine. Conditions: 4-h treatment.
Series [5] has as its system 32D KIT V559D/V654A cells. In words: Antiproliferation assay, 32D KIT V559D/V654A cells. The series is classed as cell-based, murine. Conditions: Mus musculus, read-out: GI50, V559D/V654A.
The test system of series [6] is 32D KIT V559D cells. Put plainly: Antiproliferation assay, 32D KIT V559D cells. The series is classed as cell-based, murine. As to conditions: Mus musculus, read-out: GI50, V559D.
For series [7], the system named is 32D cells. Put plainly: Antiproliferation assay, normal parent 32D cells. Format: cell-based, murine. As to conditions: Mus musculus, read-out: 32D cells (GI50, nmol/L).

With `Cc1ccc(C(=O)NCc2ccsc2)cc1C#Cc1cn(C(C)C)c2ncnc(N)c12` [Compound 54], the GI50 in series [1] was 0.8 nM; in series [5], 1.1 nM; in series [6] it was 0.09 nM; in series [7], over 1000 nmol/L. For the same compound, the “TGI (tumor growth inhibition)” value amounted to 45% in series [2] (20 mg/kg) and 71% in series [2] (40 mg/kg). Also, in series [2], the “mortality and body weight loss” value is listed as “no mortality or obvious body weight loss”. This compound came in with a bioavailability in series [3] (oral, 10 mpk) of 29.9%. The same compound yielded an exposure AUC(0-t) in series [3] of 1280 ng·h/mL. Besides, in series [3], the half-life was 2.29 h. For the same compound, in series [4], the “inhibition of phosphorylation of KIT^D816V and downstream STAT3 and ERK” value was “potent inhibition effects”.
Turning to `COCCn1cc(C#Cc2cc(C(=O)NCc3ccsc3)ccc2C)c2c(N)ncnc21` [Compound 57], the “suppression of growth of 32D KIT^D816V xenografts” value in series [2] (high dose group 100 mg/kg) was 50%. Also, the “mortality and body weight loss” value in series [2] is on record as “no mortality or obvious body weight loss”. In series [3], this compound had an AUC(0-t) of 233 ng·h/mL and a half-life of 1.34 h. In series [4], the “inhibition of phosphorylation of KIT^D816V and downstream STAT3 and ERK” value is listed as “potent inhibition effects”.
Take `CCn1c(=O)c(-c2cc(NC(=O)Nc3ccccc3)c(F)cc2Br)cc2cnc(NC)cc21` [Ripretinib, ripretinib, reference compound]: in series [2], the “mortality and body weight loss” value is recorded as “no mortality or obvious body weight loss”.
